The record followed here is ChEMBL document CHEMBL4334454, “Alkaloids Purified from Aristotelia chilensis Inhibit the Human α3β4 Nicotinic Acetylcholine Receptor with Higher Potencies Compared with the Human α4β2 and α7 Subtypes” (J Nat Prod, 2019).

Calls of active or inactive are those of the source. No cut-off for these calls is given here.

Holding throughout (assay type): cell-based
Assay [1] has as its target T1, Neuronal acetylcholine receptor; alpha4/beta2 (Homo sapiens, UniProt P17787+P43681). Put plainly: Agonist activity at human AChR alpha4beta2 transfected in human HEK293 cells assessed as increase in calcium influx incubated for 1 hr by fluo-4 dye based assay.
For assay [2], the target named is T2, Neuronal acetylcholine receptor subunit alpha-7 (Homo sapiens, UniProt P36544). Put plainly: Agonist activity at human AChR alpha7 transfected in rat GH3 cells assessed as increase in calcium influx incubated for 1 hr by fluo-4 dye based assay.
T2 sequence (P36544 whole entry): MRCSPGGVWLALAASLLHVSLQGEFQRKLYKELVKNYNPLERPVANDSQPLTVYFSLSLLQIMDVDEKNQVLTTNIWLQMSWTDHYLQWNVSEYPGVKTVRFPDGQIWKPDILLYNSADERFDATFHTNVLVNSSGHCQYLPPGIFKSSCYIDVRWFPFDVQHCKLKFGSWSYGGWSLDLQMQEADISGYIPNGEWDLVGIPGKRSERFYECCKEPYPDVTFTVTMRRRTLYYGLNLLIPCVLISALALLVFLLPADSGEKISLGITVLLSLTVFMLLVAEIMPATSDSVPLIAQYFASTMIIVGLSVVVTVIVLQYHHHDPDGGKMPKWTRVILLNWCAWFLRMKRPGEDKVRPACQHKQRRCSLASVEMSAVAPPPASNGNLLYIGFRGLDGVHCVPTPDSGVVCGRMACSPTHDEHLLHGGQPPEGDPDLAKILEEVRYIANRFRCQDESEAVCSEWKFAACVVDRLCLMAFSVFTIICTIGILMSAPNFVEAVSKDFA
Assay [3] deals with T2, Neuronal acetylcholine receptor subunit alpha-7. Put plainly: Antagonist activity at human AChR alpha7 transfected in rat GH3 cells assessed as decrease in epibatidine-induced calcium influx incubated for 1 hr by fluo-4 dye based assay. Summed up:
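GH3-hα7 cells were seeded 72 h ahead, kept in HBSS/1% FBS (pH 7.4) 16–24 h, and loaded with Fluo-4 plus 2.5 mM probenecid for 1 h at 37 °C. After washing, cells were pretreated 5 min with varied alkaloid concentrations. 1.0 μM (±)-epibatidine was then added while fluorescence (488/510 nm) was recorded for 78 s. Data were normalized to the maximal epibatidine response, mean ± SD (n = 3). IC50 and nH were fitted.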

The target in assay [4] is T1, Neuronal acetylcholine receptor; alpha4/beta2. The assay can be described thus: Antagonist activity at human AChR alpha4beta2 transfected in human HEK293 cells assessed as decrease in epibatidine-induced calcium influx incubated for 1 hr by fluo-4 dye based assay. The procedure, abridged: (§1)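 HEK293-hα3β4 or HEK293-hα4β2 cells were seeded 72 h ahead, kept in HBSS/1% FBS (pH 7.4) 16–24 h, and loaded with Fluo-4 plus 2.5 mM probenecid for 1 h at 37 °C. After washing, cells were pretreated 5 min with alkaloid at varied concentrations. 0.1 μM (±)-epibatidine was then added while fluorescence (488/510 nm) was recorded for 78 s. Responses were normalized to the maximal epibatidine response, mean ± SD (n = 3). IC50 and nH came from concentration–response curves.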

Assay [5] has as its target T2, Neuronal acetylcholine receptor subunit alpha-7. The assay can be described thus: Antagonist activity at human AChR alpha7 transfected in […] cells assessed as decrease in epibatidine-induced calcium influx at 10 to 100 uM incubated for 1 hr by fluo-4 dye based assay relative to control.
The species entered for assay [6] is Homo sapiens. Put plainly: Selectivity index, ratio of IC50 for human AChR alpha4beta2 transfected in human HEK293 cells to IC50 for human AChR alpha3beta4 transfected in human HEK293 cells.
Assay [7] concerns the target T3, Neuronal acetylcholine receptor; alpha3/beta4 (Homo sapiens, UniProt P30926+P32297). Put plainly: Antagonist activity at human AChR alpha3beta4 transfected in human HEK293 cells assessed as decrease in epibatidine-induced calcium influx incubated for 1 hr by fluo-4 dye based assay.
For assay [8], the species on record is Homo sapiens. Put plainly: Selectivity index, ratio of IC50 for human AChR alpha7 transfected in rat GH3 cells to IC50 for human AChR alpha3beta4 transfected in human HEK293 cells.
In assay [9] the target is T1, Neuronal acetylcholine receptor; alpha4/beta2. The assay can be described thus: Antagonist activity at human AChR alpha4beta2 transfected in human HEK293 cells assessed as decrease in epibatidine-induced calcium influx at 10 to 100 uM incubated for 1 hr by fluo-4 dye based assay relative to control. The procedure, abridged: as §1
Assay [10] has as its target T3, Neuronal acetylcholine receptor; alpha3/beta4. Put plainly: Antagonist activity at human AChR alpha3beta4 transfected in human HEK293 cells assessed as decrease in epibatidine-induced calcium influx at 100 uM incubated for 1 hr by fluo-4 dye based assay relative to control. Summed up: as §1

T1 sequence (P17787 whole entry): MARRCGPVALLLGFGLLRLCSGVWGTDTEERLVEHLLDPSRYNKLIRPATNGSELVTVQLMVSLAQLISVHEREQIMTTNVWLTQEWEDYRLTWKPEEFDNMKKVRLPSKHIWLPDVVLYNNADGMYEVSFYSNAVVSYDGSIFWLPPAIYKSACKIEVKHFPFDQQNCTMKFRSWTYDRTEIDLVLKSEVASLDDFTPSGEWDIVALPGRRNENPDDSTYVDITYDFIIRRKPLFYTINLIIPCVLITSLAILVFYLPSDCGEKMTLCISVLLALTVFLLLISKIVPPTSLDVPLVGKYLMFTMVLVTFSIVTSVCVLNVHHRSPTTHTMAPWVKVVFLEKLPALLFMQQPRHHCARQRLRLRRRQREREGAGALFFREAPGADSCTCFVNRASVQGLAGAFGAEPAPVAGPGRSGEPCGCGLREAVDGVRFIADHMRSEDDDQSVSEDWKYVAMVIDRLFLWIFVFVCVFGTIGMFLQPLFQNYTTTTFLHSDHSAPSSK
T1 sequence (P43681 whole entry): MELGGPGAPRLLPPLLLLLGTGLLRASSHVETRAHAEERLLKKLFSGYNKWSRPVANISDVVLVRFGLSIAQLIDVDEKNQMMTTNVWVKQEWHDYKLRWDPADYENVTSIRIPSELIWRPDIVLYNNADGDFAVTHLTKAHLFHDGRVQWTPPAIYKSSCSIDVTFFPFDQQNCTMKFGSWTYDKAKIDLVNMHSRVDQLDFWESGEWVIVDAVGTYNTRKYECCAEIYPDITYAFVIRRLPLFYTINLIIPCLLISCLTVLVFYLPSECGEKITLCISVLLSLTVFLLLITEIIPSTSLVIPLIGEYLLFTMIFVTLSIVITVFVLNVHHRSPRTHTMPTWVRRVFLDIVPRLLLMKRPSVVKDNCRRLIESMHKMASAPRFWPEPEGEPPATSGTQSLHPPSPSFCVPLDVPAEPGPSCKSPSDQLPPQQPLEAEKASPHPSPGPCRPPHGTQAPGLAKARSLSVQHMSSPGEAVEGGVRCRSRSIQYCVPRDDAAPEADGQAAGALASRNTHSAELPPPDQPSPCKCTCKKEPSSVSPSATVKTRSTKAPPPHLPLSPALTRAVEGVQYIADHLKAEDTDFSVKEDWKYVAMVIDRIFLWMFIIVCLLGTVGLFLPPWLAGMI
T3 sequence (P30926 whole entry): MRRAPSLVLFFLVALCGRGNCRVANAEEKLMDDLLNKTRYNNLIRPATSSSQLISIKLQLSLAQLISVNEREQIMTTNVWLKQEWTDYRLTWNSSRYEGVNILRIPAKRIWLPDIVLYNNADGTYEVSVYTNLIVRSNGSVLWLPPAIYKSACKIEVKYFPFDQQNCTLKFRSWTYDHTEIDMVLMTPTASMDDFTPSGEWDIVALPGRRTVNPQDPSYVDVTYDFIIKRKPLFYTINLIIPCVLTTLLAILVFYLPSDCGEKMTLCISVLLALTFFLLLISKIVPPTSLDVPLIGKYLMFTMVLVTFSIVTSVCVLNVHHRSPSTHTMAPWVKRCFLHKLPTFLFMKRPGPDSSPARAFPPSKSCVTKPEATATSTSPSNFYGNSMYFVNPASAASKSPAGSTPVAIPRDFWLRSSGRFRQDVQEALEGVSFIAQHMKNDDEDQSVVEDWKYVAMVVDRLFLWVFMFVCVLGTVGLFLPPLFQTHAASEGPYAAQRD
T3 sequence (P32297 whole entry): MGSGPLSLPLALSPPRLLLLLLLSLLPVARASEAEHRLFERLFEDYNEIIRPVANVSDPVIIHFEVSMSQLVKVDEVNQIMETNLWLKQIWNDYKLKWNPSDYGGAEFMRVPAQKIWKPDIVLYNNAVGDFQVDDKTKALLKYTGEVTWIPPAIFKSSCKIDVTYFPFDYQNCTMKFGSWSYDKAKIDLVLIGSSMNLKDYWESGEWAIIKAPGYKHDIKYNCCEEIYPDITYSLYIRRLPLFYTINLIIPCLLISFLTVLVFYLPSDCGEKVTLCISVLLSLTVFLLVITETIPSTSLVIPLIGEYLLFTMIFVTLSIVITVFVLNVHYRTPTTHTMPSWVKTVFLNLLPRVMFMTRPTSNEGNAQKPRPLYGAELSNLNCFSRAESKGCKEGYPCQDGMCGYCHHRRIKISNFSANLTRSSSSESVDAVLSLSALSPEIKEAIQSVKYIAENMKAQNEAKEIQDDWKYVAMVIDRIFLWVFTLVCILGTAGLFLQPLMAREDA

In general, IC50 refers to the point on the concentration scale where inhibition reaches its midpoint. For `CC1=CC[C@@H]2C[C@H]1[C@@H](c1ccnc3ccccc13)NC2(C)C`, the outcome in assay [1] and in assay [2] was inactive. Besides, the figures for the half-inhibitory concentration (IC50) in [3] (read-out: IC50) and in assay [4] were 45.3 µM and 6.7 µM, respectively.

On to `Clc1ccc(C2C[C@@H]3CC[C@H]2N3)cn1` (mixture of isomers), for which the result in assay [1] and in assay [2] was Active.

As a reminder, the inhibition is the drop in the measured response relative to a control, in per cent. As to `CC1(C)N[C@@H]2Cc3c([nH]c4ccccc34)[C@]3(C)CC[C@H]1C[C@H]23`, the inhibition in assay [5] and in assay [9] was 100% in each case. Further, the result in assay [1] and in assay [2] was inactive. Further, the Ratio IC50 in the assay filed under Homo sapiens [6] was determined as 8.4; in the assay listed under Homo sapiens [8], 67.5. Further, the IC50 in assay [3] (read-out: IC50) came to 27 µM; in assay [7] it was 0.4 µM; in assay [4], 3.4 µM.

For the molecule `CC1(C)[C@@H]2C[C@@H]3[C@H]4C[C@@]5(Nc6ccccc6[C@@H]5N41)[C@]3(C)CC2=O`, the inhibition result in assay [5] and in assay [9] was “inactive” in each case. In addition, the outcome in assay [1] and in assay [2] was inactive. Further, the IC50 result was “Not Active” in assay [3] (gh3), 167 µM in [7] and 145 µM in assay [4]. For the same molecule, in assay [10], the inhibition worked out at 40%.
